In brackets after ≈: the same amount, converted by molar mass. Activity calls are given as the source filed them. The calls are words filed in the database; no cut-off is given here. Non-standard residues stand in square brackets, D forms with d. Residues, ends and D or L forms follow the SMILES beside them.
Key:
[1] = system: Pseudomonas aeruginosa; assay: Antimicrobial activity against Pseudomonas aeruginosa PAO1 assessed as microbial growth inhibition incubated for 16 to 20 hrs by broth microdilution method; format: functional; settings: time 16-20 hrs
Procedure, shortened: (§1)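 Broth microdilution in MH broth, pH 7.4. An overnight LB colony culture (37 °C, 180 rpm) was diluted to OD600 0.022, giving about 5 × 10^5 CFU per well. MTT was then added, and MIC was read by eye as the lowest concentration without visible growth. Two independent duplicates were run.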

[2] = system: Acinetobacter baumannii; assay: Antimicrobial growth against Acinetobacter baumannii ATCC 19606 assessed as microbial growth inhibition incubated for 16 to 20 hrs by broth microdilution method; format: functional; settings: time 16-20 hrs; procedure, shortened: as §1
[3] = Induction of membrane disruption in eukaryotic inner membrane mimic EYPC vesicles assessed as carboxyfluorescein leakage at 10 ug/ml measured after 240 secs by fluorescence based assay; format: cell membranes; settings: dose 10.0 µg/ml, time 240.0 sec
[4] = system: Klebsiella pneumoniae; assay: Antimicrobial activity against Klebsiella pneumoniae NCTC418 assessed as microbial growth inhibition incubated for 16 to 20 hrs by broth microdilution method; format: functional; settings: time 16-20 hrs
Procedure, shortened: (§2)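 Broth microdilution in Mueller–Hinton broth pH 7.4. Overnight LB colony culture diluted to OD600 0.022; roughly 5 × 10^5 CFU final inoculum. Static incubation at 37 °C for 16–20 h, then MTT added at room temperature. MIC is the lowest concentration with no visible growth, read by eye. Two independent duplicates.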

[5] = system: Escherichia coli; assay: Antimicrobial activity against Escherichia coli W3110 assessed as microbial growth inhibition incubated for 16 to 20 hrs by broth microdilution method; format: functional; settings: time 16-20 hrs; procedure, shortened: as §1
[6] = system: Cell membrane; assay: Induction of membrane disruption in bacterial membrane mimic EYPG vesicles assessed as carboxyfluorescein leakage at 10 ug/ml measured after 240 secs by fluorescence based assay; format: subcellular; settings: dose 10.0 µg/ml, time 240.0 sec
[7] = system: Erythrocyte; assay: Hemolytic activity in human RBC incubated for 4 hrs by visual analysis; format: toxicity, cell-based
[8] = system: Staphylococcus aureus; assay: Antimicrobial activity against methicillin-resistant Staphylococcus aureus COL assessed as microbial growth inhibition incubated for 16 to 20 hrs by MTT assay; format: functional; settings: time 16-20 hrs; procedure, shortened: as §2
[9] = system: Burkholderia cenocepacia; assay: Antimicrobial activity against multidrug-resistant Burkholderia cenocepacia assessed as microbial growth inhibition incubated for 16 to 20 hrs by broth microdilution method; format: functional; settings: time 16-20 hrs
Procedure, shortened: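 Broth microdilution in Mueller–Hinton broth pH 7.4. Peptides serially diluted 1/2 from 2 mg/mL water stocks over 0.5–64 μg/mL. Overnight LB colony culture diluted to OD600 0.022; roughly 5 × 10^5 CFU final inoculum. Static incubation at 37 °C for 16–20 h, then MTT added at room temperature. MIC is the lowest concentration with no visible growth, read by eye. Two independent duplicates.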

[10] = system: HEK293; assay: Cytotoxicity against HEK293 cells assessed as reduction in cell viability at 0 to 200 uM incubated for 24 hrs by Alamar blue assay; format: toxicity, cell-based; settings: human, hek293, 24 h, dose 0-200 µM
Procedure, shortened: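 HEK293 cells were kept in DMEM with 10% FBS and penicillin/streptomycin, seeded at 4000 cells/well the day before, then exposed to peptide at 0–200 μM for 24 h at 37 °C, 5% CO2. Viability was read with 10% AlamarBlue for 3–5 h (ex 560/em 590 nm), normalized to untreated cells.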

[11] = system: Pseudomonas aeruginosa; assay: Antimicrobial activity against Pseudomonas aeruginosa PAO1 assessed as bacterial killing at 8 ug/ml measured after 1 hr by time-kill assay; format: functional, organism-based; settings: dose 8.0 µg/ml
Procedure, shortened: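 P. aeruginosa PAO1 from an overnight LB culture was diluted to 2 × 10^6 CFU/mL in MH, pH 7.4, then mixed 1:1 with peptide in MH and incubated at 37 °C with shaking at 180 rpm. Survivors were counted by plating 10-fold dilutions on LB agar at 0–6 h (37 °C, 10 h). Done in triplicate.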

[12] = Proteolytic stability in human serum assessed as drug degradation at 200 uM incubated for 10 mins by RP-HPLC analysis; format: ADME, cell-free

Compound	MIC [1] [µg/mL]	MIC [4] [µg/mL]	MHC [7] [µg/mL]	MIC [8] [µg/mL]	MIC [9] [µg/mL]	also measured
H-RRIIRIIRIII-NH2	64	16	62.5	16	–	MIC [2]: 8 µg/mL; Activity [3]: 39%; MIC [5]: 16 µg/mL; Activity [6]: 99%
CC(C)C[C@H](NC(=O)[C@H](CC(C)C)NC(=O)[C@H](CC(C)C)NC(=O)[C@@H](CCCNC(=N)N)NC(=O)[C@H](CC(C)C)NC(=O)[C@H](CC(C)C)NC(=O)[C@@H](CCCNC(=N)N)NC(=O)[C@H](CC(C)C)NC(=O)[C@H](CC(C)C)NC(=O)[C@@H](CCCNC(=N)N)NC(=O)[C@H](N)CCCNC(=N)N)C(N)=O (H-[dR][dR]LL[dR]LL[dR]LLL-NH2)	–	–	125	2 (≈ 1.39 µM)	–	–
CC(C)C[C@H](NC(=O)[C@H](CC(C)C)NC(=O)[C@H](CC(C)C)NC(=O)[C@H](CCCCN)NC(=O)[C@@H](CC(C)C)NC(=O)[C@H](CC(C)C)NC(=O)[C@H](CCCCN)NC(=O)[C@@H](CC(C)C)NC(=O)[C@@H](CC(C)C)NC(=O)[C@@H](CCCCN)NC(=O)[C@@H](N)CCCCN)C(N)=O	–	–	62.5	–	> 64	–
CC(C)C[C@H](NC(=O)[C@H](CC(C)C)NC(=O)[C@H](CC(C)C)NC(=O)[C@H](CCCCN)NC(=O)[C@H](CC(C)C)NC(=O)[C@H](CC(C)C)NC(=O)[C@H](CCCCN)NC(=O)[C@H](CC(C)C)NC(=O)[C@H](CC(C)C)NC(=O)[C@H](CCCCN)NC(=O)[C@@H](N)CCCCN)C(N)=O	–	–	125	–	–	Activity [10]: Non-Toxic
CC(C)C[C@H](NC(=O)[C@H](CCCCN)NC(=O)[C@H](N)CCCCN)C(=O)N[C@@H](CC(C)C)C(=O)N[C@@H](CCCCN)C(=O)N[C@@H](CC(C)C)C(=O)N[C@@H](CC(C)C)C(=O)N[C@@H](CCCCN)C(=O)N[C@@H](CC(C)C)C(=O)N[C@@H](CC(C)C)C(=O)N[C@H](CC(C)C)C(N)=O	–	–	62.5	–	–	Activity [11]: Active
CC[C@H](C)[C@H](NC(=O)[C@@H](NC(=O)[C@@H](NC(=O)[C@@H](CCCCN)NC(=O)[C@@H](NC(=O)[C@@H](NC(=O)[C@@H](CCCCN)NC(=O)[C@@H](NC(=O)[C@@H](NC(=O)[C@@H](CCCCN)NC(=O)[C@H](N)CCCCN)[C@@H](C)CC)[C@@H](C)CC)[C@@H](C)CC)[C@@H](C)CC)[C@@H](C)CC)[C@@H](C)CC)C(N)=O (H-[dK][dK]II[dK]II[dK]III-NH2)	–	> 64	125	> 64	–	–
CC(C)C[C@H](NC(=O)[C@H](CC(C)C)NC(=O)[C@H](CC(C)C)NC(=O)[C@H](CCCCN)NC(=O)[C@H](CC(C)C)NC(=O)[C@H](CC(C)C)NC(=O)[C@H](CCCCN)NC(=O)[C@H](CC(C)C)NC(=O)[C@H](CC(C)C)NC(=O)[C@@H](CCCCN)NC(=O)[C@@H](N)CCCCN)C(N)=O	–	–	< 15.6	–	> 64	–
CC(C)C[C@@H](NC(=O)[C@@H](CC(C)C)NC(=O)[C@@H](CC(C)C)NC(=O)[C@H](CCCCN)NC(=O)[C@@H](CC(C)C)NC(=O)[C@@H](CC(C)C)NC(=O)[C@H](CCCCN)NC(=O)[C@@H](CC(C)C)NC(=O)[C@@H](CC(C)C)NC(=O)[C@H](CCCCN)NC(=O)[C@@H](N)CCCCN)C(N)=O	–	–	250	–	–	Stability [12]: Unstable
CC[C@H](C)[C@H](NC(=O)[C@@H](NC(=O)[C@@H](NC(=O)[C@@H](CCCNC(=N)N)NC(=O)[C@@H](NC(=O)[C@@H](NC(=O)[C@@H](CCCNC(=N)N)NC(=O)[C@@H](NC(=O)[C@@H](NC(=O)[C@@H](CCCNC(=N)N)NC(=O)[C@H](N)CCCNC(=N)N)[C@@H](C)CC)[C@@H](C)CC)[C@@H](C)CC)[C@@H](C)CC)[C@@H](C)CC)[C@@H](C)CC)C(N)=O (H-[dR][dR]II[dR]II[dR]III-NH2)	4 (≈ 2.79 µM)	32 (≈ 22.3 µM)	250	8 (≈ 5.58 µM)	–	MIC [2]: 8 µg/mL (≈ 5.58 µM); Activity [3]: 8%; MIC [5]: 8 µg/mL (≈ 5.58 µM); Activity [6]: 98%
H-KKLLKLLKLLLKKLLKLLKLLL-NH2	> 64	> 64	< 15.6	> 64	–	MIC [2]: > 64 µg/mL; MIC [5]: > 64 µg/mL
CC(C)C[C@H](NC(=O)[C@H](CC(C)C)NC(=O)[C@H](CC(C)C)NC(=O)[C@@H](CCCCN)NC(=O)[C@H](CC(C)C)NC(=O)[C@H](CC(C)C)NC(=O)[C@@H](CCCCN)NC(=O)[C@H](CC(C)C)NC(=O)[C@H](CC(C)C)NC(=O)[C@@H](CCCCN)NC(=O)[C@@H](CCCCN)NC(=O)[C@H](CC(C)C)NC(=O)[C@H](CC(C)C)NC(=O)[C@H](CC(C)C)NC(=O)[C@@H](CCCCN)NC(=O)[C@H](CC(C)C)NC(=O)[C@H](CC(C)C)NC(=O)[C@@H](CCCCN)NC(=O)[C@H](CC(C)C)NC(=O)[C@H](CC(C)C)NC(=O)[C@@H](CCCCN)NC(=O)[C@H](N)CCCCN)C(N)=O (H-[dK][dK]LL[dK]LL[dK]LLL[dK][dK]LL[dK]LL[dK]LLL-NH2)	> 64	> 64	< 15.6	> 64	–	MIC [2]: > 64 µg/mL
H-RRLLRLLRLLL-NH2	8	–	15.6	–	–	Activity [3]: 99%; Activity [6]: 30%
CC(C)C[C@H](NC(=O)[C@H](CC(C)C)NC(=O)[C@H](CC(C)C)NC(=O)[C@H](CCCCN)NC(=O)[C@H](CC(C)C)NC(=O)[C@H](CC(C)C)NC(=O)[C@H](CCCCN)NC(=O)[C@@H](CC(C)C)NC(=O)[C@@H](CC(C)C)NC(=O)[C@@H](CCCCN)NC(=O)[C@@H](N)CCCCN)C(N)=O	–	–	< 15.6	–	> 64	–
CC(C)C[C@H](NC(=O)[C@H](CC(C)C)NC(=O)[C@H](CC(C)C)NC(=O)[C@H](CCCCN)NC(=O)[C@H](CC(C)C)NC(=O)[C@H](CC(C)C)NC(=O)[C@H](CCCCN)NC(=O)[C@@H](CC(C)C)NC(=O)[C@H](CC(C)C)NC(=O)[C@@H](CCCCN)NC(=O)[C@@H](N)CCCCN)C(N)=O	–	–	< 15.6	–	> 64	–
CC(C)C[C@H](NC(=O)[C@H](CC(C)C)NC(=O)[C@H](CCCCN)NC(=O)[C@H](CC(C)C)NC(=O)[C@H](CC(C)C)NC(=O)[C@@H](CCCCN)NC(=O)[C@H](N)CCCCN)C(=O)N[C@@H](CCCCN)C(=O)N[C@@H](CC(C)C)C(=O)N[C@@H](CC(C)C)C(=O)N[C@H](CC(C)C)C(N)=O	–	–	125	–	> 64	Activity [11]: Active
CC(C)C[C@H](NC(=O)[C@H](CC(C)C)NC(=O)[C@H](CC(C)C)NC(=O)[C@H](CCCCN)NC(=O)[C@H](CC(C)C)NC(=O)[C@H](CC(C)C)NC(=O)[C@H](CCCCN)NC(=O)[C@H](CC(C)C)NC(=O)[C@H](CC(C)C)NC(=O)[C@@H](CCCCN)NC(=O)[C@H](N)CCCCN)C(N)=O	–	–	< 15.6	–	> 64	–
H-KKIIKIIKIII-NH2	> 64	> 64	62.5	> 64	–	–
CC(C)C[C@H](NC(=O)[C@H](CC(C)C)NC(=O)[C@@H](CC(C)C)NC(=O)[C@H](CCCCN)NC(=O)[C@@H](CC(C)C)NC(=O)[C@@H](CC(C)C)NC(=O)[C@H](CCCCN)NC(=O)[C@@H](CC(C)C)NC(=O)[C@@H](CC(C)C)NC(=O)[C@H](CCCCN)NC(=O)[C@@H](N)CCCCN)C(N)=O	–	–	> 2000	–	–	Activity [3]: 4%

From ChEMBL document CHEMBL5338802, “To Fold or Not to Fold: Diastereomeric Optimization of an α-Helical Antimicrobial Peptide” (J Med Chem, 2023)
